Source: publication PMC4980721 (Cellular and molecular gastroenterology and hepatology, 2016)
Where “and” joins values, the source holds several entries; their conditions need not be identical. Equal entries are not always repeated.

Assays:
[1] = test system: human proximal colon FFPE specimens; experiment: Immunofluorescence of proximal human colon specimens with claudin-1 peptide; conditions: human proximal colon FFPE sections, 5 µM peptide 10 min at RT
Method in brief: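 FFPE sections (5 µm) deparaffinized. Antigen retrieval: boiling 10 mM sodium citrate, 0.05% Tween, pH 6.0, then sub-boiling 15 min. Protein serum block 15 min RT. 5 µM Cy5.5-labeled peptide 10 min RT, then anti-claudin-1 (1:200) overnight and AF488 secondary (1:500) 1 h RT, DAPI mount. Equal exposure; mean intensity from three 20×20 µm² boxes within epithelium per image, avoiding saturation.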

SW620 cells [2] = experiment: Apparent association time constant by flow cytometry; assay type: binding, human; conditions: from k = 0.83 min^−1
SW480 cells = experiment: Cell binding assay, confocal microscopy; assay type: cell-based, human
Method in brief: (§1)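 Cells grown in DMEM + 10% FBS + 1% penicillin/streptomycin at 37°C, 5% CO2, then seeded at ~0.5×10^6 cells/mL on coverslips. Next day, 10 µM Cy5.5-labeled test peptide or Cy5.5-labeled control peptide added for 1 h at 4°C. Fixed in 4% PFA 10 min RT, DAPI counterstain, confocal imaging. Intensities from 10 random cells in 3 independent images; one-way ANOVA.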

HCT116 cells = experiment: Cell binding assay, confocal microscopy; assay type: cell-based, human
SW620 cells [3] = experiment: Cell binding assay, confocal microscopy; assay type: cell-based, human
Method in brief: as §1

claudin-1 (CLDN1) = experiment: siRNA knockdown of claudin-1 expression, peptide and antibody staining; assay type: cell-based, human; conditions: control and CLDN1 siRNA, confocal
Method in brief: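 SW620 cells seeded at 0.2×10^6 cells/mL, transfected with DharmaFECT1 plus 25 nM CLDN1 SMARTpool or control siRNA for 72 h, then passaged onto coverslips. Knockdown checked by western blot. Staining: 5 µM Cy5.5-labeled peptide or control peptide 30 min at 4°C, then 4% PFA fixation; or methanol fixation, anti-CLDN1 5 µg/mL 1 h RT, AF488 secondary. Two-way ANOVA on average intensity (10 cells/slide, 2 slides/condition).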

Row | Substance | mean (±std) fluorescence intensity, SSA ([1]; n = 11 SSA) | mean (±std) fluorescence intensity, normal ([1]; n = 28 normal) | time constant / time scale for binding corresponding to k (SW620 cells [2]) | binding to cell surface on confocal microscopy (SW480 cells) | binding to cell surface on confocal microscopy (HCT116 cells) | binding to cell surface on confocal microscopy (SW620 cells [3]) | binding / signal in SW620 cells transfected with siCL or siCLDN1 (claudin-1 (CLDN1))
1 | RTSPSSR [RTS*-Cy5.5] | 20.1±13.3 | 9.1±6.0 | < 1.2 min and ~ 1.2 min |  |  |  | 
2 | SPTSSRR [SPT*-Cy5.5] |  |  |  | minimal binding | minimal binding | minimal binding | minimal binding
